DDE Tn7 FP inh = DD(E)-Tn7 binding inhibition, primary FP screen. P02675. FP displacement of FITC-Tn7 peptide from fibrin DD(E); 0% = median of compound wells per plate. inhibition, % at 8.3 µM. 370,000 tested, 0.13% active. AID 720508;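 active = inhibition above the mean of compounds falling within the control limits plus 3 SD of them, cut at about 14% in these data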;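 note: 0% = plate median of compound wells and 100% = 10 µM Aha-Tn7 peptide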
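system = human fibrin DD(E) protein | quantity = DD(E) 2 µM final | medium = Tris/NaCl/CaCl2 buffer, pH 7.8 | also added = labelled Tn7 tracer, 0.1 µM | compound dosing = single point at 8.3 µM | timing = compound with protein 10 min, then 3 h after probe, room temperature | signal = FP measurement | benchmarks = Aha-Tn7 high control | repeats = one replicate per compound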
ADAM17 inh = inhibits human ADAM17; recombinant ADAM17, EDANS/DABCYL FRET peptide cleavage; inhibition, % at 6.95 µM; 370,000 tested, 0.83% active; AID 720648;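 active = inhibition above the mean of compounds lying between control limits plus 3 SD, set per campaign, cut at about 8.5% in these data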;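 note: 0% = DMSO-only wells as the low control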
DDE Tn6 FP inh = inhibitors of Tn6 peptide binding to human fibrin DD(E); Fibrin DD(E) TRITC-Tn6 fluorescence polarization displacement; AID 720509; P02675; inhibition, % at 8.3 µM; 370,000 tested, 0.21% active;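 active = inhibition above a per-campaign cutoff: mean of compounds within control limits plus 3 SD, cut at about 15% in these data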;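 note: 0% = median of all compound wells on the plate and 100% = blocking peptide control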
ADAM10 inh = inhibits human ADAM10; O14672; recombinant ADAM10, EDANS/DABCYL FRET peptide cleavage, 3 h; inhibition, % at 7 µM; 370,000 tested, 0.62% active;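 active = inhibition above a per-campaign cutoff equal to the mean of compounds falling between control-based bounds plus 3 SD, cut at about 20% in these data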;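 note: 0% = DMSO wells while the 100% control is not disclosed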
Target sequence (O14672 214-748 limits assumed): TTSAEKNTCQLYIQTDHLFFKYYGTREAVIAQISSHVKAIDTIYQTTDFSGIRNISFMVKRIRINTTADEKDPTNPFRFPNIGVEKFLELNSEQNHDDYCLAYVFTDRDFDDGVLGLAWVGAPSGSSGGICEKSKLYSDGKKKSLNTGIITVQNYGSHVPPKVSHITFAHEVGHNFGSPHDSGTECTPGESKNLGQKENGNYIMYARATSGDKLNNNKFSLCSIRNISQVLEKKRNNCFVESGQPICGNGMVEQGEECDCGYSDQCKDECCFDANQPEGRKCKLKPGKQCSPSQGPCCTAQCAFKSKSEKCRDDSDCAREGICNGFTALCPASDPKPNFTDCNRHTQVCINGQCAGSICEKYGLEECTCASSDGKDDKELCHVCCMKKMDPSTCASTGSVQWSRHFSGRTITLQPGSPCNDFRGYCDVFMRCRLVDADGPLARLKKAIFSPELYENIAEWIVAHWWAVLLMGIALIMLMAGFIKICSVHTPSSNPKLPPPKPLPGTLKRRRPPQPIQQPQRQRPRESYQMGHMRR
MT1-MMP act inh = blocks activation of human MT1-MMP; P50281; HT1080 RFP-PRO-GFP cells, GFP/RFP ratio fluorescence, overnight; percent of plate control window, DMSO zero; GFP/RFP ratio change, % at 20 µM; 360,000 tested, 0.061% active; AID 651647;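 active = GFP/RFP ratio change of at least 30% with cell ATP level not reduced by more than half and red fluorescence within 50% of control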
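Test system: HT1080 RFP-PRO-GFP cells; Benchmarks: DMSO and RFP-L50D-GFP cell wells; Timing: cells overnight before dosing, compound overnight, 37 °C, 5% CO2; Compound: one 20 µM compound dose with 1% DMSO; Read-out: GFP/RFP fluorescence ratio.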
MT1-MMP act val = validation of inhibitors of human MT1-MMP activation | HT1080 RFP-PRO-GFP cells, GFP and RFP fluorescence ratio, overnight | 200 tested, 10% active | shares compounds with MT1-MMP act inh | inhibition, % at 20 µM;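 active = inhibition of at least 50% in the primary cell screen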
Tn7 DDE conf = confirmation of inhibitors of Tn7 binding to human fibrin DD(E); shares compounds with DDE Tn7 FP inh; FP displacement of TRITC-Tn7 peptide from DD(E); 0% set at plate's compound-well median; inhibition, % at 8.3 µM; 460 tested, 5% active;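 active = inhibition above the campaign cutoff, the mean of compounds within control limits plus 3 SD, cut at about 14% in these data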;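 note: 100% = median FP of high control wells holding Aha-Tn7 inhibitor peptide; displacers lower polarization since freed probe rises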
DDE Tn7 FP ctr = counter-screen hit for Tn7 peptide-fibrin DD(E) binding disruption. TRITC-Tn7 probe displacement, fluorescence polarization. 460 tested, 3% active. inhibition, % at 8.3 µM. shares compounds with DDE Tn7 FP inh;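 active = inhibition above the cutoff, the mean of compounds lying between the control bounds plus 3 SD of those compounds, cut at about 17% in these data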;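 note: 0% = median of compound sample wells and 100% = excess unlabeled Aha-Tn7 peptide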
DDE Tn6 FP ctr = counter-screen for inhibitors of Tn6 peptide binding to fibrin DD(E) | shares compounds with DDE Tn6 FP inh | TRITC-Tn6 fluorescence polarization displacement; 0% = median of compound wells, not DMSO | inhibition, % at 8.3 µM | 680 tested, 2% active | AID 720621;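 active = inhibition above the mean of test compounds lying between the control limits plus 3 SD of those, cut at about 14% in these data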;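 note: 0% = median of compound wells and 100% = wells with Aha-Tn7 blocking peptide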
Tn6 DDE conf = DD(E)-Tn6 binding inhibition, FP confirmation; inhibition, % at 8.3 µM; AID 720631; 680 tested, 10% active; FP displacement of TRITC-Tn6 peptide from DD(E); 0% = per-plate median of test wells; shares compounds with DDE Tn6 FP inh;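 active = inhibition above the mean of compounds lying within the control limits plus 3 SD, cut at about 16% in these data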;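 note: 100% = high control wells holding a competing inhibitor peptide at 10 µM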
ADAM10 confirm = confirmation of inhibitors of human ADAM10. shares compounds with ADAM10 inh. ADAM10 QFRET peptide cleavage, EDANS fluorescence. inhibition, % at 6.95 µM. 2,100 tested, 1% active;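 active = inhibition above about 20% chosen separately for each screening run, limit read from the data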;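 note: 0% = DMSO wells and 100% = marimastat wells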
ADAM17 ctr = inhibits human ADAM17 in ADAM10 exosite counter-screen. 2,100 tested, 0.5% active. ADAM17 QFRET peptide cleavage, EDANS fluorescence. inhibition, % at 6.95 µM. shares compounds with ADAM10 inh;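 active = mean triplicate inhibition above the solvent-only control wells' mean plus 3 SD, cut at about 12% in these data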;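 note: 0% = DMSO wells and 100% = marimastat wells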
ADAM10 ctr = ADAM10 inhibition, counter-screen for ADAM17 exosite hits | shares compounds with ADAM17 inh | recombinant ADAM10, EDANS/DABCYL FRET peptide cleavage, 3 h | inhibition, % at 6.95 µM | 2,900 tested, 47% active | AID 743256;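 active = mean inhibition over the triplicate runs exceeds the activity threshold set in the earlier primary screen, cut at about 20% in these data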;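 note: 0% = DMSO wells and 100% = marimastat wells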
ADAM17 confirm = confirmation of inhibitors of human ADAM17; inhibition, % at 6.95 µM; shares compounds with ADAM17 inh; 2,900 tested, 65% active; AID 743257; recombinant ADAM17, EDANS/DABCYL QFRET peptide cleavage;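 active = mean inhibition across replicates above the hit cutoff set in the primary screen, cut at about 8.5% in these data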;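 note: 0% = DMSO wells and 100% = marimastat wells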
* marks the source's active call; other numbers are inactive results; · = no result shown. This is a sample that favours compounds with a hit; in the whole collection about 1.6% have one here.

SMILES | DDE Tn7 FP inh | ADAM17 inh | DDE Tn6 FP inh | ADAM10 inh | MT1-MMP act inh | Tn7 DDE conf | DDE Tn7 FP ctr | others
CCN(CC)c1ccc(C(=C2C=CC(=[N+](CC)CC)C=C2)c2ccc(N(CC)CC)cc2)cc1 | 2.7 | 6.8 | 83.8* | 22.9* | 143.1* | · | · | MT1-MMP act val=126.3*;ADAM10 confirm=-0.4;ADAM17 ctr=0.5
CC1CN(C(=O)c2ccccc2)OC(c2ccc3c(c2)OCO3)O1 (configuration not stated) | 14.5* | -4.9 | 5.7 | 4.9 | -0.6 | -3.4 | -1.0
C/C(=N/Nc1ccc([N+](=O)[O-])cc1)c1c[nH]c2ccccc12 | -1.2 | 5.8 | -13.6 | 17.6 | -62.0 | · | ·
c1coc(-c2nnc(SCc3cn4ccccc4n3)o2)c1 | 13.9* | -3.2 | 0.5 | -1.7 | -2.9 | -0.7 | 0.0
CC1(C)OC(C)(C)C(=N/O)/C1=N\N | -9.2 | -0.5 | -2.4 | -13.3 | · | · | ·
CC(C)N(C(N)=NC(=O)OCc1ccccc1)C(C)C | 6.5 | -1.0 | -1.5 | -1.2 | · | · | ·
O=C(O)c1cccc(N2C(=O)c3cc([N+](=O)[O-])cc4cc([N+](=O)[O-])cc(c34)C2=O)c1 | 2.2 | 0.5 | -9.6 | 2.3 | 41.9* | · | · | MT1-MMP act val=28.4
COc1ccc(/C=C2\CCc3c2nc2ccccc2c3C(=O)O)cc1OC | 23.3* | -78.6 | -9.5 | -193.8 | -19.2 | -6.0 | -13.4
Nc1ccc2nc3c(=O)n(C4CCCCC4)c(=O)[nH]c3nc2c1 | 26.7* | -4.1 | 8.0 | -9.2 | -149.2 | -5.9 | 7.0
CCc1ccc(NC(=O)Nc2ccsc2C(=O)OC)cc1 | -1.4 | 5.7 | 3.7 | 5.3 | -4.1 | · | ·
COc1ccccc1-c1cc(N)n(S(=O)(=O)c2ccc(F)c(C)c2)n1 | 14.4* | 3.2 | 6.2 | 9.6 | 4.1 | -2.1 | -7.5
CC1(C)c2[nH]c3ccccc3c2C[C@@H]2C(=O)N(Cc3ccc(F)cc3)C(=O)N21 | 16.8* | 8.0 | 3.3 | 13.9 | 6.5 | 13.3 | 8.8
CC(C)C1C(C#N)=C(N)SC(N)=C1C#N | 14.5* | -2.0 | 6.2 | 3.8 | -4.3 | 1.9 | 0.2
COC(=O)[C@]12C[C@H](CC(=O)NCc3cccs3)C(=O)N(CCc3ccc(OC)c(OC)c3)C1=C[C@H](C(C)(C)C)O[C@@H]2C | -1.9 | 3.1 | -5.0 | 14.6 | · | · | ·
O=C(CNS(=O)(=O)c1ccc(F)cc1)N1CCN(c2ccccn2)CC1 | 8.9 | -4.2 | -5.7 | -11.3 | · | · | ·
FC(F)(F)c1cc(NCc2cccs2)n2ncnc2n1 | 14.5* | -6.3 | 5.3 | -3.8 | 0.5 | -5.8 | -9.0
Cc1cc2ccccc2n1CCNC(=O)c1ccc(Br)o1 | -4.5 | -6.3 | 17.0* | -10.3 | 37.3* | · | · | MT1-MMP act val=4.1;DDE Tn6 FP ctr=-3.2;Tn6 DDE conf=12.2
COCCN(C(=O)c1ccc(-c2ccc(Cl)cc2)o1)c1c(N)n(CC(C)C)c(=O)[nH]c1=O | -0.4 | -14.5 | -2.7 | -28.4 | -1.7 | · | ·
C[C@H]1[C@H](c2ccccc2)Oc2cc(Br)ccc2S(=O)(=O)N1Cc1ccc(Cl)cc1 | -0.7 | 0.3 | -4.9 | 2.8 | · | · | ·
Cc1ccccc1C1=C/C(=C(\SS/C(C(=O)c2ccc(OCC(=O)O)c(Cl)c2Cl)=C2\C=C(c3ccccc3C)SS2)C(=O)c2ccc(OCC(=O)O)c(Cl)c2Cl)SS1 | -1.6 | -3.0 | -0.7 | -1.1 | 33.8* | · | · | MT1-MMP act val=41.3
COC(=O)c1cccc(-n2c(C)cc(O)cc2=O)c1 | -2.7 | -2.0 | 4.6 | -9.3 | · | · | ·
Cc1cc2ccccc2n1CCNC(=O)Cc1cccc2ccccc12 | -0.5 | 0.3 | 46.2* | -4.5 | 42.8* | · | · | MT1-MMP act val=1.8;DDE Tn6 FP ctr=11.5;Tn6 DDE conf=9.1
C[C@@]12C[C@@H]3C(=O)N(Cc4ccccc4)CC(=O)N3[C@@H]1N(S(=O)(=O)c1ccccc1)c1ccccc12 | -4.3 | 1.1 | -2.7 | -7.3 | · | · | ·
COC(=O)c1ccc2c(c1)C(C)(C)C(/C=C/c1ccc(OC)c(OC)c1OC)=[N+]2C | -29.3 | -1.2 | 129.5* | -40.4 | 50.7* | · | · | MT1-MMP act val=19.9;DDE Tn6 FP ctr=-10.9;Tn6 DDE conf=-16.7
CCOC(=O)Cc1nc(N2CCN(CCO)CC2)c2c(C)c(C(=O)OCC)sc2n1 | -6.0 | -4.5 | 7.6 | -36.7 | · | · | ·
COc1cccc2c1C(=N)c1c(O)c3c(c(O)c1C2=O)CC(O)(C(C)=O)CC3OC1CC(N)C(O)C(C)O1 (configuration not stated) | · | · | · | · | 69.7 | · | ·
COCCNC(=O)c1ccc2c(c1)NC(=O)CS2 | 1.0 | -5.3 | -3.2 | -4.3 | 0.4 | · | ·
CN1/C(=C/C=C/c2n(C)c3cc([N+](=O)[O-])c([N+](=O)[O-])cc3[n+]2C)C(C)(C)c2ccccc21 | -2.7 | 9.9* | -5.6 | -5.5 | 96.6* | · | · | MT1-MMP act val=94.3*;ADAM10 ctr=0.6;ADAM17 confirm=7.4
CC(=O)C1=C(C)NC(=S)NC1c1ccccc1 (configuration not stated) | 0.0 | -1.8 | -6.9 | -2.0 | · | · | ·
